Data on 15 compounds can be found in ChEMBL document CHEMBL2157986, “The multiobjective based design, synthesis and evaluation of the arylsulfonamide/amide derivatives of aryloxyethyl- and arylthioethyl- piperidines and pyrrolidines as a novel class of potent 5-HT₇ receptor antagonists” (Eur J Med Chem, 2012).

The species entered for one assay is Homo sapiens. Briefly: Selectivity ratio of Ki for human 5-HT1A receptor to Ki for human 5-HT7b receptor.
The target of assay [1] is 5-hydroxytryptamine receptor 7 (Homo sapiens, UniProt P34969). Briefly: Displacement of [3H]-5-CT from human 5-HT7b receptor expressed in HEK293 cells after 1 hr. The assay is classed as cell-based.
In assay [2] the target is T1, 5-hydroxytryptamine receptor 1A (Homo sapiens, UniProt P08908).
T1 sequence (P08908 whole entry): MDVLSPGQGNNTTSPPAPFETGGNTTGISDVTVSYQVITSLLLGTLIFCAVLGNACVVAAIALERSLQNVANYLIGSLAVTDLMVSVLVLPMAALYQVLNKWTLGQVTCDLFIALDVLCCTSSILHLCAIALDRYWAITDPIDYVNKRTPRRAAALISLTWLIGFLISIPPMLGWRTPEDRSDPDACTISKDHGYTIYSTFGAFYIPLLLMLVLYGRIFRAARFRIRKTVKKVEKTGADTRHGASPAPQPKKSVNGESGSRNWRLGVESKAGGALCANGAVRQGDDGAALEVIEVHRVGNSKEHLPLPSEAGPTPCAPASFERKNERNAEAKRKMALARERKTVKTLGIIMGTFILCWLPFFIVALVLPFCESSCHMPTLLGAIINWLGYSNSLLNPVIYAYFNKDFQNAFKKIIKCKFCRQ
Nature of the assay: Displacement of [3H]-8-OH-DPAT from human 5-HT1A receptor expressed in HEK293 cells after 1 hr. It counts as cell-based. The procedure, abridged: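 Membranes from stably transfected HEK293 cells (human 5-HT1A), homogenized in 50 mM Tris–HCl, 0.1 mM EDTA, 4 mM MgCl2, 10 µM pargyline, 0.1% ascorbate; incubated 1 h at room temperature, then rapid filtration and radioactivity counting. Nonspecific binding with 10 µM 5-HT.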

Assay [3] concerns the target 5-hydroxytryptamine receptor 6 (Homo sapiens, UniProt P50406). Briefly: Displacement of [3H]-LSD from human 5-HT6 receptor expressed in HEK293 cells after 1 hr. It counts as cell-based. On the technique in general: In a radioligand displacement assay an active substance lowers the binding of a labelled ligand.
The next assay addresses D(2) dopamine receptor (Homo sapiens, UniProt P14416). Nature of the assay: Binding affinity to human dopamine D2L receptor expressed in HEK293 cells after 1 hr. It counts as cell-based.

Sequence of 5-hydroxytryptamine receptor 6 (P50406 whole entry): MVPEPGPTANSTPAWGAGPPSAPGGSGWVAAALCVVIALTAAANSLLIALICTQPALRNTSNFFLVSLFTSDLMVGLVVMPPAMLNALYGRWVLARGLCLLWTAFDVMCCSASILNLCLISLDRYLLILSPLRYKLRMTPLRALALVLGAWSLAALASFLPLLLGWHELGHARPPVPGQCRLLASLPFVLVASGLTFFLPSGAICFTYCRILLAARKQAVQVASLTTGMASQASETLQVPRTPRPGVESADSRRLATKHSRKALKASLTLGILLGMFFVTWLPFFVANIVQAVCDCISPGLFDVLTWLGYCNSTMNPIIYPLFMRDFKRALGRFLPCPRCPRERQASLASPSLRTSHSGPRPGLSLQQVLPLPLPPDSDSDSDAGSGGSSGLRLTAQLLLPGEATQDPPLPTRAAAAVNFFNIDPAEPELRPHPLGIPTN
Sequence of 5-hydroxytryptamine receptor 7 (P34969 whole entry): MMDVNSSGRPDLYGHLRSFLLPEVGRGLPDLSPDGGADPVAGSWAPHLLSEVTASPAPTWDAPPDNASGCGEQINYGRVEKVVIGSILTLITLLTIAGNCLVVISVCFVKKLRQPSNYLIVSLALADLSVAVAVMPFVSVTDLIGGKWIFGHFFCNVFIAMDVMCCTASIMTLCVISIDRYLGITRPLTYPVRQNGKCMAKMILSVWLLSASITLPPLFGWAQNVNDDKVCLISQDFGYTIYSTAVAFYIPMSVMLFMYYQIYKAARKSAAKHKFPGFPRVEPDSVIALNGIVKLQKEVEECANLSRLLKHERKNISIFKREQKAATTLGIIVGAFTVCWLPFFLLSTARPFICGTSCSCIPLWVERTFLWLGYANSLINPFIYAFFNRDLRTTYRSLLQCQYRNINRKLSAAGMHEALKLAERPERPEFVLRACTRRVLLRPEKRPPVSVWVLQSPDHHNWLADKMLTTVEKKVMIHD
Sequence of D(2) dopamine receptor (P14416 whole entry): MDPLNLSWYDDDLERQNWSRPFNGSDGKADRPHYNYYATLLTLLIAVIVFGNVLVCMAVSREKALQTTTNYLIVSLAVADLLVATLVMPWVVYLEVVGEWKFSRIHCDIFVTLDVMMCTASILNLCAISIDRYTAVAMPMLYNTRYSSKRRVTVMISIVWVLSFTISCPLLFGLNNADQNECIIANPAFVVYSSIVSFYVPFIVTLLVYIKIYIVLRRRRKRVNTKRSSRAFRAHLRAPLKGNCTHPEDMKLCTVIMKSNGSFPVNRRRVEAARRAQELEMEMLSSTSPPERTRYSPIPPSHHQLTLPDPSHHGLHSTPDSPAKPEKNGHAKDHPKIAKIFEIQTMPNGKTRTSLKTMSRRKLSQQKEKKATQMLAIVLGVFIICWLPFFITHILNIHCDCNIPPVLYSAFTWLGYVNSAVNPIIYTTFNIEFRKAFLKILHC

One may read the Ki as a measure of affinity in units of concentration, obtained from inhibition or displacement. The low end stands for a stronger hold on the target, the high end for a looser hold on the target. `CC(C)c1ccccc1OCCN1CCC(CNS(=O)(=O)c2cccc(Cl)c2)CC1`: the Ratio Ki in the assay filed under Homo sapiens was 2. For the same compound, the Ki in assay [1] worked out at 46 nM; in assay [2], 104 nM; in assay [3] it was 177 nM; at D(2) dopamine receptor, 66 nM.

In the case of `O=S(=O)(N[C@H]1CCN(CCOc2ccccc2-c2ccccc2)C1)c1ccc(F)cc1`, the Ratio Ki in the assay listed under Homo sapiens was determined as 3. Also, the Ki in assay [1] is 10 nM; in assay [2], 32 nM; in assay [3] it was 271 nM; at D(2) dopamine receptor, 10 nM.

`O=S(=O)(NC1CCN(CCOc2ccccc2-c2ccccc2)C1)c1ccc(F)c(F)c1` (stereo not given): the Ratio Ki in the assay filed under Homo sapiens stood at 13. Also, the Ki in assay [1] came out at 7 nM; in assay [2], 92 nM; in assay [3] it was 327 nM; on D(2) dopamine receptor it was 24 nM.

With `O=S(=O)(NC1CCN(CCOc2cccc3c2CCCC3)C1)c1cccs1` (stereo not given), the Ratio Ki in the assay filed under Homo sapiens was less than 1. In addition, the Ki in assay [1] was 27 nM; in assay [2] it was 13 nM; in assay [3] it was 102 nM; on D(2) dopamine receptor, 72 nM.

As for `O=S(=O)(NCC1CCN(CCOc2ccccc2-c2ccccc2)CC1)c1ccc(F)cc1`, the Ratio Ki in the assay listed under Homo sapiens worked out at 22. The Ki in assay [1] amounted to 13 nM; in assay [2], 290 nM; in assay [3], 315 nM; on D(2) dopamine receptor, 46 nM.

Turning to `O=S(=O)(N[C@@H]1CCN(CCOc2ccccc2-c2ccccc2)C1)c1ccc(F)cc1`, the Ratio Ki in the assay filed under Homo sapiens was determined as 11. The Ki in assay [1] came out at 2 nM; in assay [2], 22 nM; in assay [3], 102 nM; at D(2) dopamine receptor it was 16 nM.

For the compound `O=C(NC1CCN(CCOc2ccccc2-c2ccccc2)C1)c1ccc2ccccc2n1` (stereo not given), the Ratio Ki in the assay filed under Homo sapiens was 1. Besides, the inhibition constant Ki in assay [1] was 41 nM; in assay [2], 45 nM; in assay [3] it was 1340 nM; at D(2) dopamine receptor, 24 nM.

On to `CSc1ccccc1OCCN1CCC(NS(=O)(=O)c2ccc(F)cc2)C1` (stereo not given), for which the Ratio Ki in the assay listed under Homo sapiens was 1. Besides, the Ki in assay [1] amounted to 11 nM; in assay [2] it was 10 nM; in assay [3] it was 357 nM; on D(2) dopamine receptor, 41 nM.

Regarding `O=S(=O)(NCC1CCN(CCOc2cccc(F)c2)CC1)c1ccc(F)cc1`, the Ratio Ki in the assay filed under Homo sapiens was less than 1. Moreover, the Ki in assay [1] was 1360 nM; in assay [2], 903 nM; in assay [3] it was 2120 nM; at D(2) dopamine receptor, 839 nM.

Take `O=S(=O)(NCC1CCN(CCOc2cccc(F)c2)CC1)c1cccc(Cl)c1`: the Ratio Ki in the assay filed under Homo sapiens is less than 1. The Ki in assay [1] came to 2190 nM; in assay [2] it was 283 nM; in assay [3], 831 nM; at D(2) dopamine receptor, 560 nM.

Take `O=S(=O)(NC1CCN(CCOc2ccccc2-c2ccccc2)C1)c1cc(F)ccc1F` (stereo not given): the Ratio Ki in the assay filed under Homo sapiens turned out to be 9. In addition, the Ki in assay [1] was found to be 9 nM; in assay [2], 81 nM; in assay [3] it was 515 nM; on D(2) dopamine receptor, 18 nM.

Regarding `CC(C)c1ccccc1OCCN1CCC(NC(=O)c2ccc3ccccc3n2)C1` (stereo not given), in the assay listed under Homo sapiens, the Ratio Ki is less than 1. Moreover, the Ki worked out at 178 nM in assay [1], 30 nM in assay [2], 1760 nM in assay [3] and 79 nM on D(2) dopamine receptor.

`O=S(=O)(NC1CCN(CCOc2ccccc2-c2ccccc2)CC1)c1ccc(F)c(F)c1`: the Ratio Ki in the assay listed under Homo sapiens worked out at 45. In addition, the Ki in assay [1] amounted to 7 nM; in assay [2], 313 nM; in assay [3], 199 nM; at D(2) dopamine receptor, 63 nM.

On to `O=S(=O)(NCC1CCN(CCOc2ccccc2-c2ccccc2)CC1)c1ccc(Cl)s1`, for which, in the assay listed under Homo sapiens, the Ratio Ki came out at 5. The Ki turned out to be 20 nM in assay [1], 101 nM in assay [2], 410 nM in assay [3] and 32 nM on D(2) dopamine receptor.

In the case of `O=S(=O)(NC1CCN(CCOc2ccccc2-c2ccccc2)C1)c1cccs1` (stereo not given), the Ratio Ki in the assay filed under Homo sapiens is 5. The Ki in assay [1] is 10 nM; in assay [2], 45 nM; in assay [3], 267 nM; at D(2) dopamine receptor, 16 nM.
